# Assay results taken from ChEMBL document CHEMBL4513216, “Probing the Open Global Health Chemical Diversity Library for Multistage-Active Starting Points for Next-Generation Antimalarials” (ACS Infect Dis, 2020).
# Assay: Toxicity liver stage against HepG2, at 10uM
# Type: cell-based
# Design: test concentration 10 uM, cell line HepG2-A16-CD81EGFP
# Details: human, HepG2-A16-CD81EGFP cells; read-out: INHIBITION
# In short: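 Uninfected HepG2-A16-CD81EGFP cells, 3 × 10^3 per well, 1536-well, plated on prespotted compound at 10 μM final, parasite-free screening media added to match infected plates; puromycin 10 μM positive, DMSO 0.5% negative; run in parallel with 48 h PbLuc assay at 37 °C, 5% CO2; viability by CellTiter-Glo luminescence, normalized to controls.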
row,SMILES,cytotoxicity at 10 µM [%]
1,Cc1ccc2c(c1)OCCCC2NCc1nnc2n1CCCCC2 (stereo not given),-7.89
2,CC(NCc1cccc(S(=O)(=O)N(C)C)c1)c1cccnc1 (stereo not given),1.56
3,CCc1nnc2n1CCN(C(=O)c1cc3cc(C)ccc3[nH]1)C2,0.893
4,Cc1cnn(CC2CCCCN2CC(=O)NCc2ccccn2)c1 (stereo not given),-6.16
5,CNS(=O)(=O)CC1CCCN1c1ccc(Cl)cn1 (stereo not given),7.6
6,O=C(CN1CCc2cncnc2C1)Nc1ccc(Cl)cn1,-3.24
7,COc1cc(CN2CCC(O)(c3ccc(C)cn3)CC2)cc(Cl)c1OC,-132
8,COc1cccc(CN(Cc2ccco2)Cc2cnc(C)n2C)c1,3.65
9,CC(=O)N[C@H]1C[C@@H](c2nc(-c3ccc4c(c3)OCO4)no2)N(C)C1,-2.92
10,Cn1ccnc1-c1cn(Cc2cn3c(n2)SCC3)nn1,-0.773
11,CC(=O)N(C)c1nc(CN2CCN(Cc3nccn3C)CC2)cs1,8.82
12,CCC(CO)NCc1ccc(-c2ccc(F)cc2)o1 (stereo not given),-5.67
13,COCCCNC(=O)NCc1nc(C)c(C)o1,10.1
14,O=C1CC[C@@H]2[C@@H](CCN2Cc2ccccn2)N1CC1CC1,4.76
15,CC(Nc1cccc(CN2CCOC2=O)c1)C(=O)N1CCNC1=O (stereo not given),-1.63
16,CCNC(=O)CN(CC)Cc1nc2c(F)cccc2n1CC,9.57
17,O=C1CCCN1CCN1CC=C(c2cnn(C3CCS(=O)(=O)C3)c2)CC1 (stereo not given),-0.36
18,c1cc(CC2CCCNC2)nc(NCCc2cnccn2)c1 (stereo not given),3.64
19,CN(C)Cc1cc(=O)n2c(n1)CN(CC1CCOCC1)CCC2,6.37
20,O=C(N1CCCC1)N1CCn2c(nnc2C2CCCN2)C1 (stereo not given),4.12
21,Clc1ccc(-c2nnc([C@H]3CCN(C4CCCCC4)C3)o2)cc1,-120
22,COCC(=O)N1CCC2(C1)c1ccccc1S(=O)(=O)N2CCC(C)C (stereo not given),-4.26

row,SMILES,cytotoxicity at 10 µM [%]
1,CC1CN(C(=O)c2nccnc2N)c2ccc(F)cc2O1 (stereo not given),4.28
2,c1cc(CCN2CCCC2CN2CCCC2)ccn1 (stereo not given),-2.35
3,CCc1nc(C)c([C@H]2CN(C)C[C@@H]2C(=O)Nc2ccc(OC)nc2)[nH]1,-3.59
4,O=S(=O)(N1CCOCC1)N1CCCCC1CCn1cccn1 (stereo not given),-0.302
5,Cc1cc2nc(CN(C)c3ccccc3)cc(=O)n2o1,0.719
6,Cc1nc(-c2cc(C(=O)NCCN3CCOCC3)c3ccccn23)cs1,3.59
7,CCOC(=O)c1sc2ccsc2c1CNC(=O)CC,-5.7
8,O=C(CCN1CCOC(C(F)(F)F)C1)NCc1ccccc1Cl (stereo not given),-3.13
9,Cc1cnc(NC(C)Cc2cccnc2)nc1N(C)C (stereo not given),-4.03
10,CN1CC2(CCN(CC3CC3)CC2)COc2ccccc2S1(=O)=O,-0.697
11,Fc1cccc(-c2nnn3c2COCC(CNCc2nccs2)C3)c1 (stereo not given),-112
12,O=C(NCC(O)(c1ccco1)C1CC1)c1c(F)cccc1Cl (stereo not given),-2.69
13,CCC(CC)(CCCNC(=O)c1c(C)noc1C)C1OCCO1,1.98
14,Cc1ccc(CNC(=O)c2cc(CN3CCC(O)CC3)on2)s1,-48.5
15,COc1cc(N2CC3(CCN(S(C)(=O)=O)C3)C2)ncn1,9.43
16,CC(C)C(CNC(=O)NCc1cc[nH]n1)N1CCOCC1 (stereo not given),-7.48
17,Cc1cccn2cc(CN3CCCC(O)C3)nc12 (stereo not given),2.25
18,COc1ccc(CC(=O)Nc2cccnc2N2CCCC2)cc1OC,-22.6
19,O=C(c1c[nH]c(=O)c(Cl)c1)N1C[C@H]2CC[C@@H](C1)N(CC1CCC1)C2,-153
20,Cc1ccc(C(=O)N2C[C@@H]3CN(S(C)(=O)=O)CCO[C@@H]3C2)s1,-4.75
21,O=C(NCCn1cccn1)c1nnc2ccccc2n1,-2.41
22,COCCN1CCN(c2ccc(C)nn2)Cc2ccc(C)nc21,-104

row,SMILES,cytotoxicity at 10 µM [%]
1,Cc1oncc1C(=O)N1CCC2(CC1)C(c1cnn(C)c1)CC(=O)N2C (stereo not given),-75.6
2,Cn1cc(N2CCC3(CCN(C(=O)c4cccn4C)C3)C2=O)cn1 (stereo not given),2.93
3,CC(C)=CCN1CC2(CCN(Cc3cccc(C#N)c3)CC2)CC1=O,-4.39
4,Nc1ccnc(N2C[C@H](O)[C@@H](N3CCN(c4ccccn4)CC3)C2)n1,6.7
5,COc1c(CNCc2cccc(C(=O)N(C)C)c2)c(C)nn1C,-16.9
6,c1cncc(-c2ccc3c(c2)C2(CCNCC2)CC3)c1,4.59
7,Cc1cc(C)n(CCC(=O)N2CCC(c3nc(C)no3)CC2)n1,23.3
8,Cc1nn(-c2ccc(C(=O)O)cc2)c2c1C(c1ccsc1)SCC(=O)N2 (stereo not given),0.153
9,O=C(O)C1(Cc2cc(-c3ccc(F)cc3F)no2)CCOCC1,3.37
10,COCC1CN(Cc2ccc(C)o2)Cc2ncn(CC3CC3)c21 (stereo not given),-11
11,CCc1ccc(C(=O)NCC2CCCN2CC)o1 (stereo not given),0.632
12,O=C(NCCN1CCCCCC1)c1cccc(Cl)c1Cl,5.8
13,CCc1nc2ccccc2c(=O)n1CC1(O)CCN(S(C)(=O)=O)CC1,-3.5
14,CCOCC1c2c(ncn2C(C)C)CCN1C(C)C (stereo not given),10.5
15,Cc1ccc(=O)n(CC(=O)N2CCCC(c3nc(C)c(C)s3)C2)n1 (stereo not given),-3.06
16,CN(Cc1nnc(C2CC2)n1C)S(=O)(=O)Cc1ccccc1F,16.8
17,CSCCc1c(-c2ccccc2)ncn1CC(C)(C)N1CCCC1,-47.8
18,CC1CCCCN1CCN(C)C(=O)c1cc(CN2CCC(O)CC2)on1 (stereo not given),1.14
19,Cc1cc(C(=O)Nc2cccn(Cc3ccc(F)cc3)c2=O)no1,3.15
20,Cn1ccnc1C1CCN(CCC2CCOC2)CC1 (stereo not given),-4.06
21,CN(C)c1ncc(-c2cc(C(=O)NC(C)(C)CO)n(CC3CC3)c2)cn1,-13.4
22,COCCN1C[C@@H]2CN(Cc3cccc(C)n3)C[C@@H]2C1=O,6.66

row,SMILES,cytotoxicity at 10 µM [%]
1,CS(=O)(=O)NC(=O)c1cc(Cl)c2c(c1)OCCCO2,-4.94
2,COCCN1C(=O)C[C@H]2[C@H]1CCN2Cc1ccccc1,-71.5
3,CC(=O)N1CCC(Oc2ccc(C#N)cn2)CC1,-17.3
4,Cc1ccc(C(=O)N[C@H]2CN(CCO)C[C@@H]2C2CC2)cc1Cl,6.93
5,OC(CN1CCCCCCC1)c1ccc(F)cc1 (stereo not given),-10.4
6,O=C(CCc1cccnc1)N1CCC(c2cnccn2)CC1,-10.4
7,CN(C)C(=O)N1CCn2nc(CNC(=O)CCC(F)(F)F)cc2C1,5.6
8,CCc1nc(CCNC(=O)NC2CCC(=O)N(C)C2)sc1C (stereo not given),2.78
9,COc1ccc(C(CO)NC(=O)Nc2cccc(C(C)=O)c2)cc1 (stereo not given),3.43
10,O=C(Nc1ccccn1)N(CCO)Cc1ccccc1Br,-14.4
11,CCCS(=O)(=O)N1CCC(NC(=O)c2cc3ccccc3s2)CC1,4.69
12,O=C(CCc1cc2n(n1)CCCN(Cc1ccccc1F)C2)NC1CC1,-12.8
13,CS(=O)(=O)N1CCO[C@H]2[C@@H](Oc3ncccc3F)CC[C@@H]21,-2.54
14,N#Cc1cccc(Cl)c1NCCCc1nc(=O)[nH][nH]1,24.2
15,CCC(C)(NCc1cccc(NC(C)=O)c1)c1nc(C)cs1 (stereo not given),-2.27
16,Cn1cc(Cl)c(C(=O)N2CCCN(C3Cc4ccccc4C3)CC2)n1,-4.86
17,CCC(NCc1ccccn1)c1ccccc1OCC(=O)NC (stereo not given),11.3
18,CN(c1nccc(-c2cnc3sc(Cl)cn3c2=O)n1)C1CCCCC1,1.36
19,Cc1ccc([C@@H]2CN(C(=O)c3ccoc3C)C[C@H]2NC(=O)C2CC2)cc1,4.22
20,O=C(CCn1cc(Cl)cn1)N1CCN(CC2CC2)[C@@H]2CS(=O)(=O)C[C@@H]21,2.28
21,Cc1nn(C)c(C)c1CCC(=O)NCc1cccnc1OC1CCCC1,-4.38
22,CN1CCCC2(CCN(c3cc(C(F)(F)F)nc(N(C)C)n3)C2)C1=O (stereo not given),13.1

row,SMILES,cytotoxicity at 10 µM [%]
1,O=C(NCc1ccon1)c1c(F)cc(Br)cc1F,12.3
2,O=C(c1ccsc1)N1CCN2C[C@H](OCc3ccccn3)C[C@H]2C1,-71.8
3,O=S1(=O)CCC(n2nc(COc3ccccc3)nc2-c2cnccn2)C1 (stereo not given),-4.64
4,CCO[C@@H]1CC[C@H]2[C@H]1OCCN2CC1CCC1,11.2
5,CC(C)c1cn(CC(=O)NC2CC(=O)N(CCc3ccccc3)C2)nn1 (stereo not given),-15.1
6,O=C(CCNC(=O)C1=Cc2ccccc2OC1)NCc1ccncc1,5.6
7,CCc1cc(CNC(=O)NCc2ccc(N3CCCCC3)cc2)on1,1.27
8,Cc1nc(C)n(CC2CCCN(CCc3ccccc3)C2)n1 (stereo not given),-3.12
9,CCc1nn(C)c(Cl)c1CN1CCC(Cc2nncn2C)CC1,-1.52
10,Cc1cc(C(=O)NCCN2CCCc3ccccc32)[nH]n1,0.868
11,O=C(c1coc(CN2CCN(c3ccccc3F)CC2)n1)N1CC=CC1,-3.06
12,Cc1cc(C(=O)N2CC[C@H]3[C@@H]2CCC(=O)N3c2ccccc2)no1,-113
13,O=C(Cc1cn2ccsc2n1)N1CCCC(n2ccnc2)C1 (stereo not given),-8.22
14,Cc1ccc(CN(C(=O)NCC2CCS(=O)(=O)C2)C2CC2)o1 (stereo not given),-144
15,O=c1[nH]c2cn(-c3ccc(Cl)cc3)c(=O)n2[nH]1,2.43
16,COC[C@@]12CC[C@@H](N3CCOCC3)C[C@H]1CCN(c1cnccn1)C2,4.76
17,O=c1[nH]ncc(NCCOc2cccc(Br)c2)c1Cl,41.8
18,CNC(=O)[C@@H](C1CCCCC1)N1CCC[C@H]1C(=O)NCCN1CCCC1,-4.31
19,CC1c2ncc(Cn3cncn3)n2CCN1C(=O)[C@H]1CCCO1 (stereo not given in full),-4.12
20,O=C(C1CCC1)N1CCN(Cc2ccc(F)cc2)[C@H]2CS(=O)(=O)C[C@H]21,1.65
21,CN(CC1CCC1)C(=O)Nc1cccnc1-n1cncn1,2.86
22,CCN1CCN(C(=O)c2ccn(C)c(=O)c2)CC1,8.66
